ChEMBL document CHEMBL4130446, “Environmentally Friendly Procedure Based on Supercritical Fluid Chromatography and Tandem Mass Spectrometry Molecular Networking for the Discovery of Potent Antiviral Compounds from Euphorbia semiperfoliata” (J Nat Prod, 2017)

How the values were obtained:
Chikungunya virus = assay: Antiviral activity against Chikungunya virus Indian ocean strain 899 infected in African green monkey Vero cells assessed as reduction in virus-induced cytopathic effect by MTS assay; assay type: functional, organism-based; conditions: Indian ocean 899, Vero
[1] = Selectivity index, ratio of CC50 for human MT2 cells to EC50 for HIV NL4.3 harboring renilla luciferase infected in human MT2 cells; assay type: toxicity, cell-based; conditions: read-out: Ratio CC50/EC50
How it was run: (§1)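 Selectivity index is CC50 divided by EC50: Vero CC50 over CHIKV EC50, or MT-2 CC50 over NL4.3-Ren EC50 (HIV). Inputs are in μM unless stated otherwise.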

[2] = Selectivity index, ratio of CC50 for African green monkey Vero cells to EC50 for Chikungunya virus Indian ocean strain 899 infected in African green monkey Vero cells; assay type: toxicity; conditions: read-out: Ratio CC50/EC50; how it was run: as §1
[3] = Cytotoxicity against human MT2 cells by Celltiter-Glo assay; assay type: cell-based
[4] = tested on: Human immunodeficiency virus; assay: Antiviral activity against HIV NL4.3 harboring renilla luciferase infected in human MT2 cells pretreated for 2 hrs followed by viral infection measured after 48 to 96 hrs post infection by luciferase reporter gene assay; assay type: functional, organism-based; conditions: Human immunodeficiency virus 1, NL4.3, MT2
How it was run: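 Recombinant NL4.3-Ren virus assay in MT-2 cells. EC50 is given in μM unless stated otherwise.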

[5] = Cytotoxicity against African green monkey Vero cells assessed as morphological changes by microscopic method; assay type: cell-based; conditions: chlorocebus sabaeus

| SMILES | EC50 (Chikungunya virus) [µM] | selectivity ratio [1] | selectivity ratio [2] | CC50 [3] [µM] | EC50 [4] [µM] | CC50 [5] [µM] |
| --- | --- | --- | --- | --- | --- | --- |
| C/C=C(\C)C(=O)O[C@@H]1[C@@H](C)[C@]2(O)[C@@H]3C=C(C)C(=O)[C@H]3CC(CO)=C[C@H]2[C@@H]2C(C)(C)[C@]12OC(=O)C(C)C | 1 | > 3920 | 25 | > 50 | 0.013 | 20 |
| CCCCCCCCCCCCCC(=O)O[C@@H]1[C@@H](C)[C@@]2(O)[C@@H](C=C(CO)C[C@]3(O)C(=O)C(C)=C[C@@H]23)[C@@H]2C(C)(C)[C@]12OC(C)=O [PHORBOL MYRISTATE ACETATE] |  |  | 1960 |  |  |  |
| C=C1[C@H](OC(C)=O)[C@@H](OC(C)=O)[C@@H](OC(C)=O)C(C)(C)/C=C/[C@@H](C)C(=O)[C@@]2(OC(C)=O)C[C@@](C)(OC(C)=O)[C@H](OC(C)=O)[C@@H]2[C@H]1OC(C)=O | 13.8 |  | > 10 |  |  | > 144 |
| C=C1[C@H](OC(C)=O)[C@@H](O)[C@@H](OC(C)=O)C(C)(C)/C=C/[C@@H](C)C(=O)[C@@]2(OC(C)=O)C[C@@](C)(OC(C)=O)[C@H](OC(C)=O)[C@@H]2[C@H]1OC(C)=O | > 153 |  |  |  |  |  |
| CC(=O)O[C@@]12C[C@@H](C)[C@@]3(O)[C@@H](C=C(CO)C[C@]4(O)C(=O)C(C)=C[C@@H]34)[C@@H]1C2(C)C [PROSTRATIN] |  | > 22 | 30 | > 50 | 0.226 |  |
| CC(=O)O[C@@H]1[C@@H](C)[C@]2(O)[C@@H]3C=C(C)C(=O)[C@H]3CC(CO)=C[C@H]2[C@@H]2C(C)(C)[C@]12OC(=O)C(C)C | 0.44 | > 919 | 390 | > 50 | 0.054 | 172 |
| C/C=C(\C)C(=O)O[C@@H]1[C@@H](C)[C@]2(O)[C@@H]3C=C(C)C(=O)[C@@H]3CC(CO)=C[C@H]2[C@@H]2C(C)(C)[C@]12OC(=O)C(C)C | 17 | > 12 | 7 | > 50 | 4.19 | 116 |
| C/C=C(\C)C(=O)O[C@@H]1[C@@H](C)[C@]2(O)[C@@H]3C=C(C)C(=O)[C@H]3CC(C)=C[C@H]2[C@@H]2C(C)(C)[C@]12OC(=O)C(C)C |  |  |  | > 50 |  | 154 |
